Source: PubChem BioAssay (several laboratories)
UCH37 inh = blocks the human deubiquitinase UCH37 | actives 0.33% (n = 330,000) | purified proteasome/UCH37, Ub-AMC cleavage fluorescence | inhibition, % (no concentration beside the values);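 active = mean inhibition over replicate wells above about 20%, limit read from the data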;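 also: 0% = compound-free wells with enzyme and 100% = wells lacking proteasome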
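system = Proteasome-associated human UCH37 deubiquitinase | amount = 0.15 nM proteasome as dispensed | medium = pH 7.4 Tris-HCl (50 mM) with ovalbumin, ATP-MgCl2, DTT | incubation = 30 min preincubation with enzyme, 25 min cleavage at room temperature | detection = AMC fluorescence 355/460 nm | read-out basis = percent inhibition | controls = no-proteasome and no-compound wells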
ATG4B inhibitor = ATG4B (human) cysteine protease inhibition. ATG4B cleavage of LC3-PLA2, NBD-HPC fluorescence, 1 h. inhibition, % at 8.33 µM. actives 0.51% (n = 340,000); in the data active = inhibition above about 40%
Calb FLC = affects C. albicans growth with fluconazole. actives 0.57% (n = 300,000). growth inhibition, % (concentration not given with the values). AID 1979. C. albicans CaCi-2 + fluconazole, Alamar Blue growth, 48 h;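 active = growth inhibition above about 58% in most replicates, limit read from the data, passing the limit was not always enough; inconclusive = exactly half the replicates above a set limit; inactive = most replicates below a set limit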;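 also: all wells also contain fluconazole at 8 µg/ml as a sub-toxic cotreatment; 0% = median of DMSO wells and 100% = median of geldanamycin control wells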
NALP3 yeast inh = inhibitors of NALP3 inflammasome in yeast. Yeast reconstituted NLRP3/ASC/caspase-1, beta-gal luminescence, 24 h. inhibition, % at 10 µM. actives 0.39% (n = 330,000). AID 2825;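 active = inhibition of 50% or more; inactive = inhibition below 50%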;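 also: plate controls were induced DMSO wells for no effect and uninduced yeast grown without galactose for full effect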
NALP1 inh = blocks the NALP1 inflammasome reconstituted in yeast | S. cerevisiae NALP1/ASC/caspase-1 growth, X-gal OD620, 72 h | inhibition, % at 10 µM | actives 0.61% (n = 280,000) | AID 2071; in the data active = inhibition mostly above about 24%, no sharp cut-off; inactive = mostly below about 32%
ALR H2O2 inh = human ALR oxidase inhibition via reduced H2O2; inhibition, % (no concentration beside the values); purified ALR, DTT oxidation, H2O2 HRP-luminol luminescence; actives 3.8% (n = 290,000);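 active = mean replicate inhibition above about 79%, with every replicate also reaching it, limit read from the data; inconclusive = only one of the two criteria met; inactive = mean below limit and not every replicate reaching it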
Target sequence (P55789 whole entry, looked up): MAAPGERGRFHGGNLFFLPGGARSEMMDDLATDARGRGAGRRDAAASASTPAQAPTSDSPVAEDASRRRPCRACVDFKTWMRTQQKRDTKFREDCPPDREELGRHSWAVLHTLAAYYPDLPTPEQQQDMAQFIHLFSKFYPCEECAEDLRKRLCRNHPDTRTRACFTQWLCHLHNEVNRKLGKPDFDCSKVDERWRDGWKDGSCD
The depositor's hits bear a star; i = inactive; u = inconclusive; x = no result given. Shown are actives, neighbours in structure and some others; about 4.8% of the full set was active somewhere.

SMILES	UCH37 inh	ATG4B inhibitor	Calb FLC	NALP3 yeast inh	NALP1 inh	ALR H2O2 inh
Cc1cc(-c2ccccc2)cc(-c2ccccc2)[n+]1CCc1ccccc1	2.0	-0.2	97.0*	6.6	x	-19.1
CCOc1ccc(-c2cc(C)[n+](CCO)c(-c3ccc(OCC)cc3)c2)cc1	i	-1.8	91.7*	15.0	3.0	x
CN(C)c1ccc(NC(=O)CN2C(=O)CN=C(c3ccccc3)c3cc(Cl)ccc32)cc1	6.3	-7.5	-12.5	25.4	22.4	88.9*
O=C(O)CCn1cc(C=C2C(=O)NC(=S)NC2=O)c(-c2ccccc2)n1	2.1	-6.0	0.3	-1.2	11.5	87.0*
O=C1NC(=O)N(c2cccc(Cl)c2)C(=O)/C1=C\c1ccc(Sc2nc3ccccc3[nH]2)o1	5.5	23.9	3.9	4.1	21.4	69.5
O=C1CC(c2cccnc2)=NN1c1ccc(Cl)cc1Cl	-1.1	9.6	-1.7	9.5	6.6	23.5
COc1ccc2c(c1)[C@]13CCCC[C@@H]1[C@H](C2)N(C)CC3	4.1	x	x	x	x	x
CCCCCCC(=O)N/N=C/c1c(O)n(C2CC2)c(=S)[nH]c1=O	9.3	-6.2	-22.2	16.1	-6.5	4.9
O=C1C2CCCN2C(c2ccccc2)N1c1ccccn1 (stereo not drawn)	1.3	4.0	62.6*	0.3	-13.6	-1.8
COc1cc(C=NNP(=S)(c2ccccc2)c2ccccc2)ccc1O	2.2	x	x	x	x	x
Oc1ccc(-[n+]2c(-c3ccccc3)cc(-c3ccccc3)cc2-c2ccccc2)cc1	5.4	19.7	102.6*	20.9	x	-6.3
O=C1C2CCCN2C(c2ccc(Cl)cc2)N1c1ccccn1 (stereo not drawn)	1.1	5.9	11.1	8.5	24.6	-1.3
CCn1c(NN=O)nc2ccccc21	9.9	1.2	80.4*	26.8	-9.7	-13.8
CN1C(=O)C(=Cc2ccc(SC3CCCCC3)o2)C(=O)N(C)C1=O	3.1	-4.2	-7.3	11.2	-5.3	88.0*
O=c1[nH]c(=S)n(CCC2=CCCCC2)c(O)c1C=NC1CCN(Cc2ccccc2)CC1	4.3	-9.1	0.8	10.6	5.1	9.2
O=C(OCCOc1ccccc1)c1cc(S(=O)(=O)N2CCOCC2)ccc1Cl	1.7	-2.4	x	17.0	x	x
O=[As](O)(O)c1ccc(N=Nc2ccc(O)cc2)cc1	20.0	4.6	6.6	x	2.9	98.8*
Oc1ccccc1/C=N/NP(=S)(c1ccccc1)c1ccccc1	x	2.3	13.5	-0.6	-1.6	-0.7
O=C1NC(=O)N(c2ccccc2)C(=O)/C1=C/c1ccc(Sc2ccccc2)o1	2.2	11.7	9.7	x	-4.9	96.8*
O=C1NC(=O)N(c2ccccc2F)C(=O)/C1=C/c1ccc(Sc2nc3ccccc3[nH]2)o1	7.2	28.4	x	x	10.6	97.6*
CCN(CC)c1ccc(N=Cc2c(O)n(-c3ccccc3C)c(=O)[nH]c2=O)cc1	7.7	-24.1	u	15.6	0.4	98.5*
CN1Cc2cccnc2N(C)Cc2cc(Cl)ccc21	2.8	8.3	0.6	33.3	36.0	98.8*
COc1c(C=C2C(=O)NC(=O)NC2=O)c(CCN(C)C(=O)c2ccccc2)cc2c1OCO2	5.8	-22.1	29.9	16.8	19.0	96.4*
CCc1ccccc1NC(=O)CSc1nnc([C@@H](N)Cc2c[nH]c3ccccc23)o1	4.2	-11.5	14.9	1.2	20.5	2.5
Cc1ccc(NC(=O)CSc2nnc([C@@H](N)Cc3c[nH]c4ccccc34)o2)c(C)c1	3.7	-11.4	109.3*	-5.2	10.0	97.7*
SMILES	UCH37 inh	ATG4B inhibitor	Calb FLC	NALP3 yeast inh	NALP1 inh	ALR H2O2 inh
N/C(=N\[N+](=O)[O-])N/N=C/c1ccc(O)cc1	x	-0.5	-20.7	2.4	2.5	97.0*
Oc1ccc(/C=N/NP(=S)(c2ccccc2)c2ccccc2)cc1O	x	0.4	37.4	24.3	-7.6	98.8*
CCC12CN3CCN(CC(C3)C1=NNC(=O)c1ccncc1)C2	-0.7	x	x	x	x	x
CC(=NNP(=S)(c1ccccc1)c1ccccc1)c1ccc(O)cc1O	5.0	x	x	x	x	x
O=c1ccc2ccc(OCc3ccccc3)cc2o1	-58.0	13.6	-21.0	-12.2	20.2	-3.6
CC12CN3CCN(CC(C3)C1=NNC(N)=O)C2	3.3	x	x	x	x	x
CNC(=O)ON=C(N)Cc1csc2ccc(Cl)cc12	3.1	x	x	x	x	x
O=C(CSC1c2ccccc2-c2ccccc21)NN=Cc1ccc(C(=O)O)cc1	1.9	x	x	x	x	x
